The text below walks through data of ChEMBL document CHEMBL1914320, “C4-alkylthiols with activity against Moraxella catarrhalis and Mycobacterium tuberculosis” (Bioorg Med Chem, 2011).

≈ marks a conversion by molar mass, not a printed value. Calls of active or inactive are those of the source. The calls are words filed in the database; no cut-off is given here. Where only a bound is given, the exact number is not on record here.

The subject of data set [1] is Moraxella catarrhalis. In words: Antibacterial activity against beta-lactamase producing Moraxella catarrhalis isolate 1 at 10 ug/disc after overnight incubation by disc diffusion assay. Format: functional. The method in brief:
(§1)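 Isolates were held at −80 °C. Five colonies were suspended in Mueller-Hinton broth to a 0.5 McFarland density and swabbed onto MH agar. Discs carried 10 μg compound, applied in methanol and dried at room temperature. Plates were incubated overnight at 37 °C, and the zone of inhibition was measured in mm from the disc edge. Controls were methanol-only and penicillin discs. Run blinded, in triplicate.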

The test system of data set [2] is Moraxella catarrhalis. In words: Antibacterial activity against beta-lactamase producing Moraxella catarrhalis isolate 2 at 10 ug/disc after overnight incubation by disc diffusion assay. In kind it is functional. Conditions: read-out: IZ. The method in brief:
as §1

Data set [3] relates to Moraxella catarrhalis. In words: Antibacterial activity against beta-lactamase producing Moraxella catarrhalis isolate 3 at 10 ug/disc after overnight incubation by disc diffusion assay. In kind it is functional. The method in brief: as §1
A general note: In agar diffusion tests the substance spreads into inoculated agar from a disc or well.

Data set [4] relates to Moraxella catarrhalis. In words: Antibacterial activity against beta-lactamase producing Moraxella catarrhalis isolate 4 at 10 ug/disc after overnight incubation by disc diffusion assay. Format: functional. Conditions: for zone of inhibition at 10 µg/disc: read-out: IZ. The method in brief:
as §1

Data set [5] relates to Moraxella catarrhalis. In words: Antibacterial activity against beta-lactamase producing Moraxella catarrhalis isolate 5 at 10 ug/disc after overnight incubation by disc diffusion assay. Format: functional. The conditions noted are these: read-out: IZ. The method in brief:
as §1

Data set [6] has as its system Escherichia coli. In words: Antibacterial activity against non-beta-lactamase producing Escherichia coli ATCC 25922 at 10 ug/disc after overnight incubation by disc diffusion assay. In kind it is functional, organism-based. The method in brief: as §1
Data set [7] concerns Pseudomonas aeruginosa. In words: Antibacterial activity against non-beta-lactamase producing Pseudomonas aeruginosa ATCC 27853 at 10 ug/disc after overnight incubation by disc diffusion assay. In kind it is functional, organism-based. The method in brief: as §1
The subject of data set [8] is Staphylococcus aureus. In words: Antibacterial activity against non-beta-lactamase producing Staphylococcus aureus ATCC 25923 at 10 ug/disc after overnight incubation by disc diffusion assay. In kind it is functional, organism-based. The method in brief:
as §1

Data set [9] concerns Enterococcus faecalis. The data set can be described thus: Antibacterial activity against non-beta-lactamase producing Enterococcus faecalis ATCC 29212 at 10 ug/disc after overnight incubation by disc diffusion assay. In kind it is functional, organism-based. The method in brief: as §1
Data set [10] deals with Escherichia coli. In words: Antibacterial activity against non-beta-lactamase producing Escherichia coli ATCC 25922 after 48 hrs by microdilution broth method. In kind it is functional, organism-based. The method in brief: (§2)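 Broth microdilution followed CLSI guidelines. Compound was dissolved in 95% ethanol, diluted at least 10-fold into Mueller-Hinton broth, then serially two-fold diluted from 500 to 15.6 μg/mL. Actively growing culture was added at 5 × 10^5 cells/mL. Plates ran 48 h at 37 °C, scored for visible growth at 24 and 48 h. MIC was the lowest concentration without growth. For MBC, 10 μL from each clear well was plated on MH agar. Controls were ethanol and penicillin. Triplicate.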

Data set [11] deals with Pseudomonas aeruginosa. In words: Antibacterial activity against non-beta-lactamase producing Pseudomonas aeruginosa ATCC 27853 after 48 hrs by microdilution broth method. Format: functional, organism-based. The method in brief: as §2
Data set [12] concerns Staphylococcus aureus. The data set can be described thus: Antibacterial activity against non-beta-lactamase producing Staphylococcus aureus ATCC 25923 after 48 hrs by microdilution broth method. Format: functional, organism-based. The method in brief:
as §2
(In general: Broth dilution looks for growth in wells or tubes with falling amounts of substance.)

For data set [13], the system named is Enterococcus faecalis. In words: Antibacterial activity against non-beta-lactamase producing Enterococcus faecalis ATCC 29212 after 48 hrs by microdilution broth method. Format: functional, organism-based. The method in brief:
as §2

Data set [14] is described as follows: Chemical stability of the compound assessed as compound degradation after 48 hrs by NMR analysis. In kind it is physicochemical. Conditions: for degraded at 48 h: read-out: Drug metabolism.
In data set [15] the test system is Moraxella catarrhalis. In words: Antibacterial activity against beta-lactamase producing Moraxella catarrhalis isolate 1 at 10 ug/disc after overnight incubation by disc diffusion assay in presence of 1 mol equiv of glutathione. In kind it is functional. The conditions noted are these: read-out: IZ.
Data set [16] deals with Moraxella catarrhalis. In words: Antibacterial activity against beta-lactamase producing Moraxella catarrhalis isolate 2 at 10 ug/disc after overnight incubation by disc diffusion assay in presence of 1 mol equiv of glutathione. Format: functional. Conditions: read-out: IZ.
Data set [17] relates to Moraxella catarrhalis. In words: Antibacterial activity against beta-lactamase producing Moraxella catarrhalis isolate 3 at 10 ug/disc after overnight incubation by disc diffusion assay in presence of 1 mol equiv of glutathione. In kind it is functional.
In data set [18] the test system is Moraxella catarrhalis. The data set can be described thus: Antibacterial activity against beta-lactamase producing Moraxella catarrhalis isolate 4 at 10 ug/disc after overnight incubation by disc diffusion assay in presence of 1 mol equiv of glutathione. Format: functional. The conditions noted are these: read-out: IZ.
The test system of data set [19] is Moraxella catarrhalis. The data set can be described thus: Antibacterial activity against beta-lactamase producing Moraxella catarrhalis isolate 5 at 10 ug/disc after overnight incubation by disc diffusion assay in presence of 1 mol equiv of glutathione. In kind it is functional. Conditions: read-out: IZ.
For data set [20], the system named is Moraxella catarrhalis. The data set can be described thus: Antibacterial activity against beta-lactamase producing Moraxella catarrhalis isolate 6 at 10 ug/disc after overnight incubation by disc diffusion assay in presence of 1 mol equiv of glutathione. Format: functional.
The test system of data set [21] is Moraxella catarrhalis. The data set can be described thus: Antibacterial activity against beta-lactamase producing Moraxella catarrhalis isolate 1 after 48 hrs incubation by microdilution broth method. Format: functional. The conditions noted are these: isolate 1, 48 h. The method in brief:
as §2

The subject of data set [22] is Moraxella catarrhalis. In words: Antibacterial activity against beta-lactamase producing Moraxella catarrhalis isolate 2 after 48 hrs incubation by microdilution broth method. In kind it is functional. Conditions: isolate 2, 48 h. The method in brief: as §2
The test system of data set [23] is Moraxella catarrhalis. The data set can be described thus: Antibacterial activity against beta-lactamase producing Moraxella catarrhalis isolate 3 after 48 hrs incubation by microdilution broth method. In kind it is functional. Conditions: isolate 3, 48 h. The method in brief:
as §2

The subject of data set [24] is Moraxella catarrhalis. In words: Antibacterial activity against beta-lactamase producing Moraxella catarrhalis isolate 4 after 48 hrs incubation by microdilution broth method. Conditions: isolate 4, 48 h. In kind it is functional. The method in brief:
as §2

Data set [25] deals with Moraxella catarrhalis. The data set can be described thus: Antibacterial activity against beta-lactamase producing Moraxella catarrhalis isolate 5 after 48 hrs incubation by microdilution broth method. Format: functional. The conditions noted are these: isolate 5, 48 h. The method in brief:
as §2

In data set [26] the test system is Moraxella catarrhalis. In words: Antibacterial activity against beta-lactamase producing Moraxella catarrhalis isolate 6 after 48 hrs incubation by microdilution broth method. Format: functional. Conditions: isolate 6, 48 h. The method in brief: as §2
Data set [27] deals with Mycobacterium tuberculosis. In words: Antimycobacterial activity against wild type Mycobacterium tuberculosis H37Rv by Alamar blue assay. Format: functional. For orientation: The colour change of resazurin is a common sign of viable cells or microbes.
The subject of data set [28] is Moraxella catarrhalis. The data set can be described thus: Antibacterial activity against beta-lactamase producing Moraxella catarrhalis isolate 6 at 10 ug/disc after overnight incubation by disc diffusion assay. In kind it is functional. The method in brief:
as §1

Regarding `CCOC(=O)C/N=C\C(S)(CC)CC`, the “inhibition zone (IZ)” value in the data set with Moraxella catarrhalis [1], with Moraxella catarrhalis [3] and in the data set on Moraxella catarrhalis [4] was “inactive” throughout. The results for the zone of inhibition at 10 µg/disc with Moraxella catarrhalis [2] and in the data set on Moraxella catarrhalis [5] were 2 mm and 11 mm, respectively. Moreover, the outcome with Escherichia coli [6], with Pseudomonas aeruginosa [7], in the data set on Staphylococcus aureus [8], with Enterococcus faecalis [9], in the data set with Escherichia coli [10] and in the data set on Pseudomonas aeruginosa [11] was inactive. Moreover, the result in the data set on Staphylococcus aureus [12] and in the data set on Enterococcus faecalis [13] was inactive. The Percent compound degraded in data set [14] (48 h) turned out to be 10%.
With `CCOC(=O)C/N=C\C(CC)(CC)SSC(/C=N/CC(=O)OCC)(CC)CC`, the outcome in the data set on Escherichia coli [6], in the data set with Pseudomonas aeruginosa [7], in the data set on Staphylococcus aureus [8], in the data set with Enterococcus faecalis [9], with Escherichia coli [10] and in the data set on Pseudomonas aeruginosa [11] was inactive. Besides, the result in the data set on Staphylococcus aureus [12] and with Enterococcus faecalis [13] was inactive. Further, the degraded at 48 h in data set [14] worked out at 10%.
For `CCC(C=O)(CC)SSC(/C=N\CC(=O)OC)(CC)CC`, the outcome in the data set with Escherichia coli [6], in the data set on Pseudomonas aeruginosa [7], with Staphylococcus aureus [8], in the data set with Enterococcus faecalis [9], in the data set on Escherichia coli [10] and in the data set with Pseudomonas aeruginosa [11] was inactive. The result in the data set on Staphylococcus aureus [12] and in the data set on Enterococcus faecalis [13] was inactive. Besides, the degraded at 48 h in data set [14] stood at 10%.
The MBC is the lowest tested concentration that kills the bacteria rather than only halting them. Low readings indicate more potent killing, high ones less potent killing. Consider `O=C1CC(Sc2ccc(S)cc2)N1` (racemic), for which the “inhibition zone (IZ)” value in the data set on Moraxella catarrhalis [1], in the data set with Moraxella catarrhalis [3], in the data set on Moraxella catarrhalis [17], in the data set on Moraxella catarrhalis [20] and in the data set on Moraxella catarrhalis [28] was “inactive” in each case. Besides, the zone of inhibition at 10 µg/disc in the data set with Moraxella catarrhalis [2] was determined as 8 mm; in the data set with Moraxella catarrhalis [4] it was 7 mm; in the data set on Moraxella catarrhalis [5], 8 mm; with Moraxella catarrhalis [15], 7 mm; with Moraxella catarrhalis [16], 7 mm; in the data set with Moraxella catarrhalis [18], 7 mm. Moreover, in the data set on Moraxella catarrhalis [19], the zone of inhibition at 10 µg/disc was 7 mm. Besides, the MBC came out at 250 mg/L (≈ 1180 µM) against Moraxella catarrhalis [21]; 125 mg/L (≈ 592 µM) in the data set with Moraxella catarrhalis [22]; 125 mg/L (≈ 592 µM) against Moraxella catarrhalis [23]; 500 mg/L (≈ 2370 µM) with Moraxella catarrhalis [24]; 125 mg/L (≈ 592 µM) in the data set with Moraxella catarrhalis [25]; 125 mg/L (≈ 592 µM) in the data set on Moraxella catarrhalis [26]. The MBC in [27] stood at 25 mg/L (≈ 118 µM). Besides, the result in the data set on Escherichia coli [6], in the data set with Pseudomonas aeruginosa [7], in the data set on Staphylococcus aureus [8], in the data set with Enterococcus faecalis [9], in the data set with Escherichia coli [10] and in the data set on Pseudomonas aeruginosa [11] was inactive. Moreover, the outcome with Staphylococcus aureus [12] and in the data set with Enterococcus faecalis [13] was inactive.
Turning to `O=C1CC(Sc2ccc(O)cc2)N1S(=O)(=O)O` (racemic), the zone of inhibition at 10 µg/disc with Moraxella catarrhalis [1] (read-out: IZ) was 13 mm; in the data set on Moraxella catarrhalis [2], 9 mm; in the data set with Moraxella catarrhalis [3] (read-out: IZ) it was 7 mm; with Moraxella catarrhalis [4], 8 mm; in the data set with Moraxella catarrhalis [5], 9 mm; in the data set on Moraxella catarrhalis [15], 9 mm. The zone of inhibition at 10 µg/disc in the data set with Moraxella catarrhalis [16] came to 7 mm; in the data set with Moraxella catarrhalis [17] (read-out: IZ), 7 mm; in the data set on Moraxella catarrhalis [18], 7 mm; in the data set with Moraxella catarrhalis [19] it was 8 mm; with Moraxella catarrhalis [20] (read-out: IZ) it was 8 mm; with Moraxella catarrhalis [28] (read-out: IZ), 8 mm. The MBC in the data set with Moraxella catarrhalis [21] is above 500 mg/L; against Moraxella catarrhalis [22], below 15.6 mg/L; against Moraxella catarrhalis [23] it was below 15.6 mg/L; with Moraxella catarrhalis [24], below 15.6 mg/L; in the data set on Moraxella catarrhalis [25], below 15.6 mg/L; against Moraxella catarrhalis [26], below 15.6 mg/L. This compound also had a minimal bactericidal concentration (MBC) in [27] above 200 mg/L. The result with Escherichia coli [6], in the data set with Pseudomonas aeruginosa [7], with Staphylococcus aureus [8], in the data set with Enterococcus faecalis [9], in the data set on Escherichia coli [10] and in the data set with Pseudomonas aeruginosa [11] was inactive. The outcome in the data set on Staphylococcus aureus [12] and in the data set with Enterococcus faecalis [13] was inactive.
Regarding `CCOC(=O)C/N=C\C(CC)(CC)SSC(C=O)(CC)CC`, the result in the data set on Escherichia coli [6], in the data set with Pseudomonas aeruginosa [7], with Staphylococcus aureus [8], with Enterococcus faecalis [9], in the data set on Escherichia coli [10] and in the data set with Pseudomonas aeruginosa [11] was inactive. Moreover, the outcome in the data set with Staphylococcus aureus [12] and in the data set on Enterococcus faecalis [13] was inactive. Moreover, in data set [14], the degraded at 48 h came to 10%.
